Key:
[1] = Growth inhibition of human EKVX cells after 48 hrs by sulforhodamine B assay; type: functional
In short: (§1)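 NCI 60-cell-line screen. Compounds tested at five 10-fold dilutions from 10^-4 to 10^-8 M. Cells exposed for the last 48 h of a 72 h incubation, growth estimated by sulforhodamine B protein assay. GI50 is the concentration giving 50% growth inhibition. Values beyond the tested range are expressed as greater or lesser than the extreme concentration.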

MDA-MB-435 = assay: Growth inhibition of human MDA-MB-435 cells after 48 hrs by sulforhodamine B assay; type: functional; conditions: MDA-MB-435, 48 h; in short: as §1
MDA-MB-468 = assay: Growth inhibition of human MDA-MB-468 cells after 48 hrs by sulforhodamine B assay; type: functional; conditions: MDA-MB-468, 48 h; in short: as §1
MCF7 = assay: Growth inhibition of human MCF7 cells after 48 hrs by sulforhodamine B assay; type: functional; conditions: MCF7, 48 h; in short: as §1
UACC-62 = assay: Growth inhibition of human UACC62 cells after 48 hrs by sulforhodamine B assay; type: functional; conditions: UACC-62, 48 h
SR = assay: Growth inhibition of human SR cells after 48 hrs by sulforhodamine B assay; type: functional
K562 = assay: Growth inhibition of human K562 cells after 48 hrs by sulforhodamine B assay; type: functional; conditions: K562, 48 h; in short: as §1
ACHN = assay: Growth inhibition of human ACHN cells after 48 hrs by sulforhodamine B assay; type: functional; in short: as §1
[2] = Growth inhibition of human RXF393 cells after 48 hrs by sulforhodamine B assay; type: functional; conditions: RXF 393, 48 h
[3] = Growth inhibition of human HOP92 cells after 48 hrs by sulforhodamine B assay; type: functional; conditions: HOP-92, 48 h; in short: as §1
OVCAR-4 = assay: Growth inhibition of human OVCAR4 cells after 48 hrs by sulforhodamine B assay; type: functional; conditions: OVCAR-4, 48 h; in short: as §1
MT4 = assay: Antiproliferative activity against human MT4 cells after 96 hrs by MTT assay; type: functional, cell-based; conditions: MT4, 96 h
In short: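 Exponentially growing MT-4 cells (CD4+ human T-cells carrying integrated HTLV-1 genome), seeded at 1×10^5 cells/mL in RPMI-1640 with 10% FCS and antibiotics. Serial dilutions of compound (DMSO stock 100 mM, diluted in medium), 37 °C, 5% CO₂, 96 h. Viability read by MTT. 50% inhibition versus untreated controls by linear regression. Mean ± SD of three independent determinations.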

CAKI-1 = assay: Growth inhibition of human CAKI-1 cells after 48 hrs by sulforhodamine B assay; type: functional; conditions: CAKI-1, 48 h; in short: as §1
T47D = assay: Growth inhibition of human T47D cells after 48 hrs by sulforhodamine B assay; type: functional
NCI-H23 = assay: Growth inhibition of human NCI-H23 cells after 48 hrs by sulforhodamine B assay; type: functional; conditions: NCI-H23, 48 h; in short: as §1
SK-MEL-5 = assay: Growth inhibition of human SK-MEL-5 cells after 48 hrs by sulforhodamine B assay; type: functional; conditions: SK-MEL-5, 48 h
NCI-H460 = assay: Growth inhibition of human NCI-H460 cells after 48 hrs by sulforhodamine B assay; type: functional; conditions: NCI-H460, 48 h; in short: as §1
[4] = Growth inhibition of human LOXIMVI cells after 48 hrs by sulforhodamine B assay; type: functional; conditions: LOX IMVI; in short: as §1
[5] = Growth inhibition of human RPMI8226 cells after 48 hrs by sulforhodamine B assay; type: functional; conditions: RPMI-8226, 48 h
[6] = Growth inhibition of human Hs 578T cells after 48 hrs by sulforhodamine B assay; type: functional; in short: as §1
NCI-H522 = assay: Growth inhibition of human NCI-H522 cells after 48 hrs by sulforhodamine B assay; type: functional; conditions: NCI-H522, 48 h; in short: as §1
A549 = assay: Growth inhibition of human A549 cells after 48 hrs by sulforhodamine B assay; type: functional; conditions: A549, 48 h; in short: as §1
HCT-116 = assay: Growth inhibition of human HCT116 cells after 48 hrs by sulforhodamine B assay; type: functional; conditions: HCT-116, 48 h; in short: as §1
U-251 = assay: Growth inhibition of human U251 cells after 48 hrs by sulforhodamine B assay; type: functional; conditions: U-251, 48 h
M14 = assay: Growth inhibition of human M14 cells after 48 hrs by sulforhodamine B assay; type: functional; conditions: M14, 48 h; in short: as §1
HL-60(TB) = assay: Growth inhibition of human HL-60(TB) cells after 48 hrs by sulforhodamine B assay; type: functional; conditions: HL-60, 48 h
In short: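 NCI 60-cell-line screen, HL-60(TB) included. Compound given at five 10-fold dilutions from 10^-4 to 10^-8 M. Cells exposed for the last 48 h of a 72 h incubation. Growth or viability estimated by sulforhodamine B protein assay. GI50 is the concentration giving 50% growth inhibition. Values outside the tested range are reported as greater or less than the highest or lowest concentration.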

[7] = Growth inhibition of human SF295 cells after 48 hrs by sulforhodamine B assay; type: functional; conditions: SF-295, 48 h
SK-OV-3 = assay: Growth inhibition of human SKOV3 cells after 48 hrs by sulforhodamine B assay; type: functional; conditions: SK-OV-3, 48 h
KM12 = assay: Growth inhibition of human KM12 cells after 48 hrs by sulforhodamine B assay; type: functional; conditions: KM12, 48 h; in short: as §1
[8] = Growth inhibition of human COLO205 cells after 48 hrs by sulforhodamine B assay; type: functional; conditions: COLO 205, 48 h; in short: as §1
SNB-75 = assay: Growth inhibition of human SNB75 cells after 48 hrs by sulforhodamine B assay; type: functional; conditions: SNB-75, 48 h
PC-3 = assay: Growth inhibition of human PC3 cells after 48 hrs by sulforhodamine B assay; type: functional; conditions: PC-3, 48 h

O=C(/C(=C\c1c(-c2ccccc2)[nH]c2ccccc12)S(=O)(=O)c1ccccc1)c1ccccc1
GI50 [1]: 4.6 µM | GI50 (MDA-MB-435): 3.9 µM | GI50 (MDA-MB-468): 4.2 µM | GI50 (MCF7): 5 µM | GI50 (UACC-62): 9 µM | GI50 (SR): 9.9 µM | GI50 (K562): 6.5 µM | GI50 (ACHN): 6.7 µM | GI50 [2]: 97.1 µM | GI50 [3]: 5 µM | GI50 (OVCAR-4): 6.6 µM | EC50 (MT4): 3 µM | GI50 (CAKI-1): 3.1 µM | GI50 (T47D): 3.4 µM | GI50 (NCI-H23): 9.6 µM | GI50 (SK-MEL-5): 9 µM | GI50 (NCI-H460): 5.9 µM | GI50 [4]: 74.7 µM | GI50 [5]: 7.6 µM | GI50 [6]: 39.5 µM | GI50 (NCI-H522): 91.8 µM | GI50 (A549): 35 µM | GI50 (HCT-116): 4.9 µM | GI50 (U-251): 8.6 µM | GI50 (M14): 15.6 µM | GI50 (HL-60(TB)): 5 µM | GI50 [7]: 3.5 µM | GI50 (SK-OV-3): 7.6 µM | GI50 (KM12): 5.1 µM | GI50 [8]: 7.8 µM | GI50 (SNB-75): 10.1 µM | GI50 (PC-3): 5 µM

— ChEMBL document CHEMBL3616442, “Unconventional Knoevenagel-type indoles: Synthesis and cell-based studies for the identification of pro-apoptotic agents” (Eur J Med Chem, 2015)
